High-throughput results as filed in PubChem BioAssay.
Only a selection was taken, and hits are over-represented in it overall.
UPR CHOP act = activators of apoptotic CHOP UPR arm, primary screen, cell-based, CHO-CHOP luciferase reporter, luminescence, uHTS. UPR activation; percent of tunicamycin response over DMSO baseline. activation, % at 10 µM. actives 0.34% (n = 330,000). AID 449763, 2010;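 active = at 10 µM dose, activation of 40% or more, normalized to positive control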;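 also: 100% = tunicamycin at 10 µg/mL and 0% = DMSO alone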
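System: CHO-CHOP luciferase reporter cell line; amount: 500 cells/well; buffer or medium: F12 medium containing 10% fetal bovine serum; incubation: 6 h compound exposure at 37 °C after overnight seeding; measured by: luciferase luminescence after 10 min with Steady-Glo reagent; evaluation: % reporter activation, DMSO baseline versus tunicamycin full activation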
UPR XBP1 act = activators of adaptive XBP1 UPR arm, primary screen, cell-based, CHO-XBP1 luciferase reporter, luminescence, uHTS; activation, % at 20 µM; AID 463104, 2010; actives 0.33% (n = 330,000); IRE1-XBP1 UPR activation; percent of tunicamycin response, DMSO as zero;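 active = versus positive control, 20 µM dose yields 30% or more activation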;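 also: 100% = tunicamycin at 10 µg/mL and 0% = DMSO only wells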
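Test system: CHO-XBP1 luciferase reporter cells | Buffer or medium: Serum-containing F12 medium, 10% FBS | Schedule: 6 h compound exposure at 37 °C, 5% CO2 | Detection: Steady-Glo luciferase glow luminescence, 10 min after reagent addition | Read-out basis: Activation, % of tunicamycin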
TLR9-MyD88 inh = inhibitors of TLR9-MyD88 association in cells, primary screen, cell-based, CHO, BLA complementation, fluorescence. CCF4 FRET ratio. inhibition, % at 4.98 µM. actives 0.21% (n = 340,000). AID 504734, 2011;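 active = inhibition above the mean over all tested compounds plus 3 SD, cut at about 21% in these data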;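 also: 0% = DMSO only wells and 100% = clavulanate BLA inhibitor control wells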
Target sequence (Q99836 whole entry, looked up): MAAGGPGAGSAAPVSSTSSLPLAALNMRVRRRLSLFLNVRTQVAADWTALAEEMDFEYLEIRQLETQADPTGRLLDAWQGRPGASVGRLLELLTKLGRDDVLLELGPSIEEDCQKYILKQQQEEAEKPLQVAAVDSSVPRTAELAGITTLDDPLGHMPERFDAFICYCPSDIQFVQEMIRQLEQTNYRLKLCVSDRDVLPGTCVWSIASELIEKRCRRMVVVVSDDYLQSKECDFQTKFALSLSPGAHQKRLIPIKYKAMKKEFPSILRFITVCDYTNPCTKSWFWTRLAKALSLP
Target sequence (Q9NR96 whole entry, looked up): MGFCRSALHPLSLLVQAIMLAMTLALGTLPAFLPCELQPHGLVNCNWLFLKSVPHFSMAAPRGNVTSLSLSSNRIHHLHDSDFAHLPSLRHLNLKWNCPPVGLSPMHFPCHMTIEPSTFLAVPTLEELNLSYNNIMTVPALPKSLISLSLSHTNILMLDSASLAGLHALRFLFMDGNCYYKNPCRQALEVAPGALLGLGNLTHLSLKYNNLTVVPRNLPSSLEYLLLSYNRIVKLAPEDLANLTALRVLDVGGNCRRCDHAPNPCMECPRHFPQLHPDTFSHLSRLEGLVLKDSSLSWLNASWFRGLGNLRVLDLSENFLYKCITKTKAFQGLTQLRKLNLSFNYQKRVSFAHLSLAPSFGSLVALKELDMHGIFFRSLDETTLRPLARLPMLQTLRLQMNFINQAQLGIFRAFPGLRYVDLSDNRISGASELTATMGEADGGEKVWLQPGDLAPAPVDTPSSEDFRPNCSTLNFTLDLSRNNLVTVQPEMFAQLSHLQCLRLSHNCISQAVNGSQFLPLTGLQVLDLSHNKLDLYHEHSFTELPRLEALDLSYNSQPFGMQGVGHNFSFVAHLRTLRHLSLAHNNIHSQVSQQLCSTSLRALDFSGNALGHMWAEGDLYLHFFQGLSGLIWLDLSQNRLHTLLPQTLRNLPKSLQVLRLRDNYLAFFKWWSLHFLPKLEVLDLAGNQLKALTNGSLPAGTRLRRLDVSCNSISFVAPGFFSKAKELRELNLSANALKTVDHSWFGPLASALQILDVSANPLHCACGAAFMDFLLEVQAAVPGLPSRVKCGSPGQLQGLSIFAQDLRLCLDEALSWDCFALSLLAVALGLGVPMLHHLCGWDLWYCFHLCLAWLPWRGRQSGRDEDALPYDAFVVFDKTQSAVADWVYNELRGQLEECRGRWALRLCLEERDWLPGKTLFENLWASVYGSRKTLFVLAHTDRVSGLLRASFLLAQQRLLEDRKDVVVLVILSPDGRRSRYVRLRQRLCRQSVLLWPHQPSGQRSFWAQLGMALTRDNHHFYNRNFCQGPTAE
CHOP inh = inhibitors of CHOP promoter induction, primary screen, cell-based, unfolded protein response, luciferase reporter | CHO-K1 CHOP-promoter luciferase, tunicamycin-induced, 15-18 h | actives 3.8% (n = 220,000) | inhibition, % at 10 µM | AID 2732, 2010;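 active = compounds that reduced the stress-induced luciferase reporter signal by more than about 70% of percent inhibition, limit read from the data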;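 also: 0% = tunicamycin plus vehicle and 100% = wells without tunicamycin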
NOD2-RIPK2 inh = NOD2-RIPK2 binding disruptors in cells, primary screen, fluorescence, CHO cells, BLA complementation; AID 624267, 2012; CCF4 ratio; actives 0.38% (n = 360,000); inhibition, % at 4.98 µM; in the data active = inhibition above about 21%;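 also: 0% = vehicle only and 100% = reference blocker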
TLR4-MyD88 BLA = inhibitors of TLR4-MyD88 association in cells, primary screen, cell-based, HeLa CL3-4, BLA complementation, FRET ratio. inhibition, % at 8.4 µM. HeLa CL3-4 TLR4/MyD88 BLA complementation. actives 0.18% (n = 200,000). AID 861, 2007; in the data active = inhibition above about 25%;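 also: 0% = vehicle and 100% = reference inhibitor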
* marks the source's active call; other numbers are inactive results; . = not tested or not shown.

SMILES	UPR CHOP act	UPR XBP1 act	TLR9-MyD88 inh	CHOP inh	NOD2-RIPK2 inh	TLR4-MyD88 BLA
O=C(c1cccc([N+](=O)[O-])c1)N1CCN(S(=O)(=O)/C=C/c2ccccc2)CC1	0	0	-4	.	-3	.
Clc1ccc(-c2nc3ccccc3nc2-c2ccccc2)cc1	1	2	13	74*	-14	-7
CC(C)(C)CNC(=O)C1(C)CCN1C(=O)Cc1ccc(-c2ccccc2)cc1 (configuration not stated)	.	.	.	.	9	.
Cc1ccsc1C(=O)N1CCC1(C)C(=O)NS(=O)(=O)c1ccc(Br)cc1 (configuration not stated)	.	.	.	.	5	.
CCOc1cc(/C=C2\CCC/C(=C\c3cc(Cl)c(O)c(OCC)c3)C2=O)cc(Cl)c1O	35	11	7	93*	8	-8
O=C(Nc1nc2cc3c(cc2s1)OCCO3)C1=COCCO1	-10	-6	-4	94*	1	.
O=C(Nc1cccc(C(F)(F)F)c1)N(Cc1ccc(Cl)cc1)CC(O)C(F)(F)F (configuration not stated)	0	1	-1	74*	-5	0
N#C/C(=C\c1cccc([N+](=O)[O-])c1)C(=O)NCc1ccc(Cl)cc1	.	.	-6	92*	-2	1
O=C(NC(NC(=S)Nc1cccc(C(=O)O)c1)C(Cl)(Cl)Cl)OCc1ccccc1 (configuration not stated)	1	-3	-5	-5	-18	-26
COc1ccc(C2CC(O)(c3ccccc3)Oc3c(C)ccc(C)c32)cc1 (configuration not stated)	4	2	-7	98*	0	.
COc1ccc(S(=O)(=O)N2CCN(C(=O)c3ccccc3Cc3ccccc3)CC2)cc1OC	.	.	6	.	-6	.
O=C(Nc1ccccc1)c1nn(-c2ccccc2)c(=O)cc1C(F)(F)F	-1	0	-2	73*	-2	-6
Cc1ccccc1NCC(=O)c1ccc(Br)cc1	2	-2	-5	70*	0	4
COc1ccc(OC)c(NC(=O)C2(C)CCN2Cc2ccc(SC)cc2)c1 (configuration not stated)	.	.	.	.	2	.
O=C(NCc1ccccc1)c1cc(C2CCCN(C(=O)c3ccc4c(c3)CCO4)C2)on1 (configuration not stated)	.	.	.	.	-1	.
CC(=O)c1c(C)[nH]c(C(=O)OCC(=O)Nc2sc3c(c2C#N)CCC(C)C3)c1C (configuration not stated)	2	-1	-3	94*	.	.
CON/C=C(\C=Nc1ccc(Cl)cc1Cl)c1ncc(C(F)(F)F)cc1Cl	-1	1	-13	-25	-2	-3
COc1ccc(/C=N/Nc2snc(SC)c2C#N)cc1OC	9	15	4	76*	-1	-11
Cc1cc(C)nc(N2CCC(C(=O)N3CCN(c4cc(Cl)ccc4C)CC3)CC2)n1	-1	1	-4	65	-5	-6
Cc1nc(-c2cccnc2)sc1C(=O)Nc1cccc(C(F)(F)F)c1	-4	-2	6	83*	0	-2
Cc1cc(Cl)ccc1NC(=O)CN1CCCC1	-1	-5	-3	.	0	.
CSc1ccc(OCC(=O)Nc2ccc(N3CCOCC3)c(Cl)c2)cc1	1	-1	9	.	-6	.
CCN(CC)S(=O)(=O)c1ccc(C)c(NC(=S)N2CCN(C/C=C/c3ccccc3)CC2)c1	1	0	-3	81*	-1	-8
CN(C)CCCN(C(=O)COc1ccccc1)c1nc2ccc(F)cc2s1	0	-2	5	21	8	3
CC(C)C(=O)N=c1sc2cc(F)cc(F)c2n1C	-1	3	9	85*	5	-9
SMILES	UPR CHOP act	UPR XBP1 act	TLR9-MyD88 inh	CHOP inh	NOD2-RIPK2 inh	TLR4-MyD88 BLA
COc1cccc(NC(=O)N(C)C[C@@H]2OCc3cnnn3CCCC(=O)N([C@@H](C)CO)C[C@H]2C)c1	.	.	-1	.	-19	.
COc1cc(/C=C(/C#N)C(=O)Nc2ccccc2)c(Br)cc1OCc1ccc(C(=O)O)cc1	-1	-1	8	80*	-3	.
CC(C)c1nc(SCC(=O)N2CCN(c3ccccc3)CC2)c2c(=O)n(C)c(=O)n(C)c2n1	3	0	-2	70*	2	-9
N#Cc1c(Nc2ccc(F)cc2)sc(C(=O)c2ccc(F)cc2)c1N	-1	4	3	76*	8	14
O=C(COc1coc(CN2CCN(c3ccc(F)cc3)CC2)cc1=O)NC1CCCCC1	.	.	12	.	0	.
CCc1cccc2c1Sc1ccccc1CC2N1CCNCC1 (configuration not stated)	6	6	-2	.	-1	.
O=c1onc(-c2ccccc2)n1Cc1ccc([N+](=O)[O-])cc1	.	.	-4	.	2	.
COCCNc1nc(NCc2ccc(C(C)C)cc2)c2sccc2n1	.	.	.	.	-3	.
CCOC(=O)/C=c1\s/c(=C\c2ccc3c(c2)OCCO3)c(=O)n1CC(=O)NCC1CCCO1 (configuration not stated)	0	1	2	86*	5	-7
Sc1ccccc1N=Cc1cccs1	.	.	-2	.	-7	.
CCN(CC)S(=O)(=O)c1ccc(NN=C2CCN(C)CC2)c([N+](=O)[O-])c1	0	-2	5	2	-2	-3
CC1(c2nc3ccccc3[nH]2)CCC(=O)N1Cc1ccc(F)cc1 (configuration not stated)	.	.	.	.	0	.
Nc1[nH]n2c(=O)c3c(nc2c1N=Nc1ccc(Cl)cc1)CCCC3	1	-2	-2	78*	1	0
O=c1cc(-c2ccccc2)nc(SCCOc2ccccc2Cl)[nH]1	-2	-5	-12	74*	5	-2
C[C@H](CO)N1C[C@H](C)[C@@H](CN(C)S(=O)(=O)c2ccc(F)cc2)Oc2ccc(NC(=O)NC3CCCCC3)cc2C1=O	0	-1	-7	.	-3	.
Cc1ccc(/C=N/Nc2nc(Cl)c(Cl)cc2Cl)s1	4	7	0	83*	-1	1
S=C(NCCC(c1ccccc1)c1ccccc1)Nc1ccccc1Cl	1	-2	5	-1	0	6
O=[N+]([O-])c1ccc(Nc2ccc(Cl)cc2)nc1	1	2	.	23	15	10
CN(C)c1ccc(N/C(N)=N/c2nc(C(F)(F)F)cc(C(F)(F)F)n2)cc1	-1	-1	-16	85*	-7	-3
COc1cc(NC(=O)Cn2nc(C(F)(F)F)c(Br)c2C)cc([N+](=O)[O-])c1	3	-3	9	94*	3	-3
O=C(O)c1ccc(NC2(C(=O)O)CCCC2)cc1	.	.	-8	.	-5	.
